From the RNAGym collection of RNA variant scans (doi:10.1038/nmeth.2970)

B1: NELF-E aptamer (parent)
chain: CCCAACGACUGCCGAGCGAGAUUACGCUUGAGCGCCCCACUGAGGAUGCCCACGGGCGAUUGGGGCACGG

Variants of: B1
Assay: HiTS-RAP
Settings: with NELF-E (Drosophila)
Method in brief: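 Aptamer DNA templates carrying a T7 promoter and ter site were sequenced on an Illumina GAIIx flowcell, then transcribed in situ by T7 RNA polymerase and halted by GST-Tus (30 minutes, 37°C). Clusters were imaged after 30-minute room-temperature equilibration with NELF-E-mOrange at 0.064 to 1000 nM in HEPES binding buffer, and only the first binding curve was used. Intensities were normalised to sequencing intensity and averaged per sequence. Kd came from weighted Hill fits, keeping fits with variance below 1,000,000.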

| Variant | Kd |
| --- | --- |
| CCCAACGACUACCGAGCGAGAUUACGCUUGGGCGCCCCACUGAGGAUGCCCACGGGCGAUUGGGGCACGG [G11A A31G] | 10.9 nM |
| CCCAACGACGGCCGAGCGAGAUUACGCUUGAGCGCCCCACUGAGGAUGCCCACGGGCGAUUGCGGCACGG [U10G G63C] | 43 nM |
| CCCAACGACGGCCGAGCGAGAUUACGCUUGAGCGCCCCACUGAGGAUGCCCACGGGCGAUUGUGGCACGG [U10G G63U] | 10.9 nM |
| CCCAACGACGGCCGAGCGAGAUUACGCUUGAGCGCCCCACUGAGGAUGCCCACGGGCGAUUGAGGCACGG [U10G G63A] | 16.5 nM |
| CCCAACGACGGCCGAGCGAGAUUACGCUUGAGCGCCCCACUGAGGAUGCCCACGGGCGAGUGGGGCACGG [U10G U60G] | 6.36 nM |
| CCCAACGACGGCCGAGCGAGAUUACGCUUGAGCGCCCCACUGAGGAUGCCCACGGGCGACUGGGGCACGG [U10G U60C] | 8.47 nM |
| CCCAACGACGGCCGAGCGAGAUUACGCUUGAGCGCCCCACUGAGGAUGCCCACGGGCGAAUGGGGCACGG [U10G U60A] | 8.76 nM |
| CCCAACGACGGCCGAGCGAGAUAACGCUUGAGCGCCCCACUGAGGAUGCCCACGGGCGAUUGGGGCACGG [U10G U23A] | 5.14 nM |
| CCCAACGACGGCCGAGCGAGAUGACGCUUGAGCGCCCCACUGAGGAUGCCCACGGGCGAUUGGGGCACGG [U10G U23G] | 5.1 nM |
| CCCAACGACGGCCGAGCGAGAUCACGCUUGAGCGCCCCACUGAGGAUGCCCACGGGCGAUUGGGGCACGG [U10G U23C] | 4.23 nM |
| CCCAACGACGGCCGAGCGAGAUUACGCUCGAGCGCCCCACUGAGGAUGCCCACGGGCGAUUGGGGCACGG [U10G U29C] | 4.67 nM |
| CCCAACGACGGCCGAGCGAGAUUACGCUAGAGCGCCCCACUGAGGAUGCCCACGGGCGAUUGGGGCACGG [U10G U29A] | 4.58 nM |
| CCCAACGACGGCCGAGCGAGAUUACGCUGGAGCGCCCCACUGAGGAUGCCCACGGGCGAUUGGGGCACGG [U10G U29G] | 5.05 nM |
| CCCAACGACGGCCGAGCGAGAAUACGCUUGAGCGCCCCACUGAGGAUGCCCACGGGCGAUUGGGGCACGG [U10G U22A] | 5.58 nM |
| CCCAACGACGGCCGAGCGAGACUACGCUUGAGCGCCCCACUGAGGAUGCCCACGGGCGAUUGGGGCACGG [U10G U22C] | 4.95 nM |
| CCCAACGACGGCCGAGCGAGAGUACGCUUGAGCGCCCCACUGAGGAUGCCCACGGGCGAUUGGGGCACGG [U10G U22G] | 4.87 nM |
| CCCAACGACGGCCGAGCGAGAUUACGCUUGAGCGCCCCACUGAGGAGGCCCACGGGCGAUUGGGGCACGG [U10G U47G] | 6.24 nM |
| CCCAACGACGGCCGAGCGAGAUUACGCUUGAGCGCCCCACUGAGGAAGCCCACGGGCGAUUGGGGCACGG [U10G U47A] | 10.8 nM |
| CCCAACGACGGCCGAGCGAGAUUACGCUUGAGCGCCCCACUGAGGAUGCCCACGGGCGAUUUGGGCACGG [U10G G62U] | 6.99 nM |
| CCCAACGACGGCCGAGCGAGAUUACGCUUGAGCGCCCCACUGAGGAUGCCCACGGGCGAUUAGGGCACGG [U10G G62A] | 16.9 nM |

| Variant | Kd |
| --- | --- |
| CCCAACGACGGCCGAGCGAGAUUACGCUUGAGCGCCCCACUGAGGAUGCCCACGGGCGAUUCGGGCACGG [U10G G62C] | 67.3 nM |
| CCCAACGACUACCGAGCGAGAUUGCGCUUGAGCGCCCCACUGAGGAUGCCCACGGGCGAUUGGGGCACGG [G11A A24G] | 5.78 nM |
| CCCAACGACGGCCGAGCGAGAUUACGCUUGAGCGCCCCACUGAGGAUGCCCACGGGCGAUUGGCGCACGG [U10G G64C] | 6.95 nM |
| CCCAACGACGGCCGAGCGAGAUUACGCUUGAGCGCCCCACUGAGGAUGCCCACGGGCGAUUGGAGCACGG [U10G G64A] | 7.4 nM |
| CCCAACGACGGCCGAGCGAGAUUACGCUUGAGCGCCCCACUGAGGAUGCCCACGGGCGAUUGGUGCACGG [U10G G64U] | 7.3 nM |
| CCCAACGACGGCCGAGCGAGAUUACGCCUGAGCGCCCCACUGAGGAUGCCCACGGGCGAUUGGGGCACGG [U10G U28C] | 8.85 nM |
| CCCAACGACGGCCGAGCGAGAUUACGCGUGAGCGCCCCACUGAGGAUGCCCACGGGCGAUUGGGGCACGG [U10G U28G] | 6.52 nM |
| CCCAACGACGGCCGAGCGAGAUUACGCAUGAGCGCCCCACUGAGGAUGCCCACGGGCGAUUGGGGCACGG [U10G U28A] | 4.53 nM |
| CCCAACGACGGCCGAGCGAGAUUACGCUUGAGCGCCCCACUGAGGAUGCCCACGGGCGAUUGGGCCACGG [U10G G65C] | 17 nM |
| CCCAACGACGGCCGAGCGAGAUUACGCUUGAGCGCCCCACUGAGGAUGCCCACGGGCGAUUGGGUCACGG [U10G G65U] | 6.08 nM |
| CCCAACGACGGCCGAGCGAGAUUACGCUUGAGCGCCCCACUGAGGAUGCCCACGGGCGAUUGGGACACGG [U10G G65A] | 4.82 nM |
| CCCAACGACGGCCGAGCGAGAUUACGCUUGAGCGCCCCACCGAGGAUGCCCACGGGCGAUUGGGGCACGG [U10G U41C] | 76.2 nM |
| CCCAACGACGGCCGAGCGAGAUUACGCUUGAGCGCCCCACAGAGGAUGCCCACGGGCGAUUGGGGCACGG [U10G U41A] | 82.6 nM |
| CCCAACGACGGCCGAGCGAGAUUACGCUUGAGCGCCCCACGGAGGAUGCCCACGGGCGAUUGGGGCACGG [U10G U41G] | 5.17 nM |
| CCCAACGACUACCGAGCGAGAUUACGCUUGAGCGCCCCUCUGAGGAUGCCCACGGGCGAUUGGGGCACGG [G11A A39U] | 24.2 nM |
| CCCAACGACUACCGAGCGAGAUUACGCUUGAGCGCCCCACUGAGGAUGCCCACGGGCGAUUGGGGCACGG [G11A] | 5.29 nM |
| CCCAACGACGGCCGAGCGAGAUUACGCUUGAGCGCCCCACUGAGGAUGCCCACGGGCGAUGGGGGCACGG [U10G U61G] | 8.63 nM |
| CCCAACGACGGCCGAGCGAGAUUACGCUUGAGCGCCCCACUGAGGAUGCCCACGGGCGAUAGGGGCACGG [U10G U61A] | 29.9 nM |
| CCCAACGACUACCGAGCGGGAUUACGCUUGAGCGCCCCACUGAGGAUGCCCACGGGCGAUUGGGGCACGG [G11A A19G] | 6.92 nM |
